Test results as given in ChEMBL document CHEMBL3286281, “Amino derivatives of glycyrrhetinic acid as potential inhibitors of cholinesterases” (Bioorg Med Chem, 2014).

Legend:
Papain (Carica papaya) [1] = biological target: T1, Papain (Carica papaya) (UniProt P00784); test: Inhibition of Carica papaya papain at 50 uM
T1 sequence (whole entry): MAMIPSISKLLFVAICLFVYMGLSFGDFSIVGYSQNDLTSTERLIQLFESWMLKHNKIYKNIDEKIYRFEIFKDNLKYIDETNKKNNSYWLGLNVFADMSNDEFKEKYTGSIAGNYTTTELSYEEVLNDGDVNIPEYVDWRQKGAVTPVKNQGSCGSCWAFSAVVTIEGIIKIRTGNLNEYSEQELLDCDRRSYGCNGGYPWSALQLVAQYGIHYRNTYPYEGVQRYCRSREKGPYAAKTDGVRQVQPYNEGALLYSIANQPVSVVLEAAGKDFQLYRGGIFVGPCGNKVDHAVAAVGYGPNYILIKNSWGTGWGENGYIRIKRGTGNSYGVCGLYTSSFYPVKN
How it was run: (§1)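 Carica papaya papain in 50 mM Tris-HCl pH 6.2 preincubated with compound for 20 min at 37 °C. Reaction started with 4-nitrophenyl acetate. Absorbance at 415 nm read each minute for 10 min at 37 °C, in duplicate. Relative inhibition calculated as the ratio of slopes, compound versus blank, over the linear range.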

Acetylcholinesterase = Acetylcholinesterase (Electrophorus electricus, UniProt O42275); test: Inhibition of Electrophorus electricus AChE using acetylthiocholine iodide as substrate after 20 mins measured for 1 min interval for 30 mins by Ellman's method
Acetylcholinesterase, sequence (O42275 whole entry): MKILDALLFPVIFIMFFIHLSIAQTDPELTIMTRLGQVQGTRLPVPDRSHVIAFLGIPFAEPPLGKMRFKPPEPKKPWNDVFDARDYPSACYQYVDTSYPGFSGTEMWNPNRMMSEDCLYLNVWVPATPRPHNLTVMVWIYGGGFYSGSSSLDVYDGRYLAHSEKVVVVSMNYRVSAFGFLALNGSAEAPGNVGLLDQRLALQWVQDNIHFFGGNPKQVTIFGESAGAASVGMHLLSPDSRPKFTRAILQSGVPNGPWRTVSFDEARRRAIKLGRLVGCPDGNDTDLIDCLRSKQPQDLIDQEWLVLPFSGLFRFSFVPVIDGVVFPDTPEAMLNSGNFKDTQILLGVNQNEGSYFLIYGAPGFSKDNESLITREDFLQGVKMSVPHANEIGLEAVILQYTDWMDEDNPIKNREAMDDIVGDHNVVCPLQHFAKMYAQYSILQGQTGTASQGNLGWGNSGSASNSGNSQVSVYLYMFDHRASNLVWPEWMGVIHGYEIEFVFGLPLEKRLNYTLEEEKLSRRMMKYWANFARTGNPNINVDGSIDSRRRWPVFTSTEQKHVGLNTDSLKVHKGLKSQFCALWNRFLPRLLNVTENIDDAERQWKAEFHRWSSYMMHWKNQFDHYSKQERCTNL

Cholinesterase = Cholinesterase (Equus caballus, UniProt P81908); test: Inhibition of equine serum BChE using butyrylthiocholine iodide as substrate after 20 mins measured for 1 min interval for 30 mins by Ellman's method
Cholinesterase, sequence (P81908 whole entry): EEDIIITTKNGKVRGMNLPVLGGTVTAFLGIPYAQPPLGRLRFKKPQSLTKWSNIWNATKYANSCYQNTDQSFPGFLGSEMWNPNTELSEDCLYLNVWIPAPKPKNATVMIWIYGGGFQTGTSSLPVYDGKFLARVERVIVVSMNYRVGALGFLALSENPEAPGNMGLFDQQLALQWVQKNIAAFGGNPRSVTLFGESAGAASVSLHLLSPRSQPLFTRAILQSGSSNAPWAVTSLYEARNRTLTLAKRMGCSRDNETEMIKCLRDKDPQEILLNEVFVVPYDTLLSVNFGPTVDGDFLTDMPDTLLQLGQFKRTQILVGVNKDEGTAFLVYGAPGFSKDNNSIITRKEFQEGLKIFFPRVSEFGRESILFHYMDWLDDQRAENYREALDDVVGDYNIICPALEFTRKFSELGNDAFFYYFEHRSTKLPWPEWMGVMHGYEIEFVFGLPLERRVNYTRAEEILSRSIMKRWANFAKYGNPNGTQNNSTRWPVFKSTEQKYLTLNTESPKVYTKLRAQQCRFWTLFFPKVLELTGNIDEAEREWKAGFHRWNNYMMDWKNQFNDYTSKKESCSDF

[2] = Selectivity ratio of Ki for Electrophorus electricus AChE to Ki for equine serum BChE
How it was run: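 Ki from Ellman kinetics at pH 8.0 and 30 °C after 20 min enzyme–inhibitor–DTNB preincubation. Inhibitor at several concentrations plus a water blank; ATChI or BTChI at 0.9375, 0.625, 0.325 and 0.1875 mM. A415 read every 1 min for 30 min, in triplicate. Ki from Lineweaver-Burk, Dixon and Cornish-Bowden plots; F = Ki(AChE)/Ki(BChE).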

[3] = biological target: Carbonic anhydrase 2 (Bos taurus) (UniProt P00921); test: Inhibition of bovine erythrocytes carbonic anhydrase 2 at 50 uM
Carbonic anhydrase 2 (Bos taurus), sequence (P00921 2-260 limits assumed): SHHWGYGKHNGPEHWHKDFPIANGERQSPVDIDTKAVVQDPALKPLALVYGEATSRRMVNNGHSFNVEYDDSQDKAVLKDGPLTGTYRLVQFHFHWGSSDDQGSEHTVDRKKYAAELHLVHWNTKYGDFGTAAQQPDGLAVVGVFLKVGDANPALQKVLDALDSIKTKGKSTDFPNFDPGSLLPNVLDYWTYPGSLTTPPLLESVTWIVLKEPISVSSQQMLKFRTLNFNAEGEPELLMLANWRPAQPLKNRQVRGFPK
How it was run: (§2)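 Enzyme (bovine erythrocyte carbonic anhydrase II or Candida antarctica lipase) in 50 mM Tris-HCl pH 8.0 preincubated with compound for 20 min at 37 °C. Reaction started with 4-nitrophenyl acetate substrate. Absorbance at 415 nm followed each minute for 10 min at 37 °C, in duplicate. Relative inhibition taken as the slope ratio, compound over blank, over the linear range.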

Candida antarctica [4] = test: Inhibition of Candida antarctica lipase at 50 uM; how it was run: as §2
[5] = biological target: Acetylcholinesterase (Electrophorus electricus) (UniProt O42275); test: Inhibition of Electrophorus electricus AChE using acetylthiocholine iodide as substrate at 50 uM after 20 mins measured for 1 min interval for 30 mins by Ellman's method
Acetylcholinesterase (Electrophorus electricus), sequence (O42275 24-633 limits assumed): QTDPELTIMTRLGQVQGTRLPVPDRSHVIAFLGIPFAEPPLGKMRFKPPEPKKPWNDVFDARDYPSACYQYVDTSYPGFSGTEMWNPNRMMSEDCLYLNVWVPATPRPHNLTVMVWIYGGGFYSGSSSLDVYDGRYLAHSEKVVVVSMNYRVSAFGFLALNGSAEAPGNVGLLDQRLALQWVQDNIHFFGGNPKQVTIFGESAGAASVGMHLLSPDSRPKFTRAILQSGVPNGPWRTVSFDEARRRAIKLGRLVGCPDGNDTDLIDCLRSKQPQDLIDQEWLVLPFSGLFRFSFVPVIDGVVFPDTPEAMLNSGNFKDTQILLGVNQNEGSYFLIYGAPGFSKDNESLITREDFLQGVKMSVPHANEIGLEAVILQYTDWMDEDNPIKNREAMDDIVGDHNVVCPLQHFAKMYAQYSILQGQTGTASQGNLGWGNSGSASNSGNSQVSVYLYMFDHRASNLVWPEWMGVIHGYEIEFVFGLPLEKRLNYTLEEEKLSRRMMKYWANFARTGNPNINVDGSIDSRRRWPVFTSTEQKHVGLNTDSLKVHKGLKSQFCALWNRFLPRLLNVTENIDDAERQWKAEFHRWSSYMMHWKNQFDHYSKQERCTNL
How it was run: (§3)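 Ellman assay in 50 mM Tris-HCl pH 8.0. Enzyme was preincubated with DTNB (3 mM stock) and compound at 30 °C for 20 min. Reaction started with ATChI for AChE or BTChI for BChE. Absorbance at 415 nm was read at 30 °C every 1 min for 30 min. Triplicates.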

[6] = biological target: Cholinesterase (Equus caballus) (UniProt P81908); test: Inhibition of equine serum BChE using butyrylthiocholine iodide as substrate at 50 uM after 20 mins measured for 1 min interval for 30 mins by Ellman's method; how it was run: as §3
Cholinesterase (Equus caballus), sequence (P81908 whole entry): as the sequence (P81908 whole entry) above

[7] = Cytotoxicity against mouse NIH/3T3 cells after 96 hrs by sulforhodamine-B assay; type: cell-based; settings: NIH3T3, 96 h
How it was run: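 NIH 3T3 murine embryonic fibroblasts grown as monolayers in RPMI 1640 with 10% heat-inactivated FBS and penicillin/streptomycin, 37 °C, 5% CO2. Cells seeded, then exposed after 24 h to serial dilutions (0-30 μM) for 96 h, DMSO or DMF ≤0.5%. Fixed with 10% TCA at 4 °C, stained with 0.4% SRB, dye solubilized in 10 mM Tris base, absorbance read at 570 nm. Survival relative to untreated controls gave IC50. Triplicate.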

Papain (Carica papaya) [8] = biological target: T1, Papain (Carica papaya); test: Inhibition of Carica papaya papain at 10 uM; how it was run: as §1
[9] = biological target: Carbonic anhydrase 2 (Bos taurus) (UniProt P00921); test: Inhibition of bovine erythrocytes carbonic anhydrase 2 at 10 uM; how it was run: as §2
Candida antarctica [10] = test: Inhibition of Candida antarctica lipase at 10 uM; how it was run: as §2
[11] = biological target: Acetylcholinesterase (Electrophorus electricus) (UniProt O42275); test: Inhibition of Electrophorus electricus AChE using acetylthiocholine iodide as substrate at 10 uM after 20 mins measured for 1 min interval for 30 mins by Ellman's method; how it was run: as §3
[12] = biological target: Cholinesterase (Equus caballus) (UniProt P81908); test: Inhibition of equine serum BChE using butyrylthiocholine iodide as substrate at 10 uM after 20 mins measured for 1 min interval for 30 mins by Ellman's method; how it was run: as §3
[13] = Solubility of the compound; type: physicochemical

Structure (SMILES) | inhibition (Papain (Carica papaya) [1]) | Ki (Acetylcholinesterase) | Ki (Cholinesterase) | Ratio Ki [2] | inhibition [3] | inhibition (Candida antarctica [4]) | inhibition [5] | inhibition [6] | IC50 [7] | inhibition (Papain (Carica papaya) [8]) | inhibition [9] | inhibition (Candida antarctica [10]) | inhibition [11] | inhibition [12] | solubility [13]
CC1(C)[C@@H](O)CC[C@]2(C)[C@H]3C(=O)C=C4[C@@H]5C[C@@](C)(C(=O)OCCCCCCBr)CC[C@]5(C)CC[C@@]4(C)[C@]3(C)CC[C@@H]12 | 0% | 13 µM | > 100 µM | < 0.13 | 0% | 45% | 43% | 30% | > 30 µM |  |  |  |  |  | 
COC(=O)[C@@]1(C)CC[C@]2(C)CC[C@]3(C)C(=CC(=O)[C@@H]4[C@@]5(C)CC[C@H](OC(=O)[C@@H](N)CCN)C(C)(C)[C@@H]5CC[C@]43C)[C@@H]2C1 | 0% | 18.7 µM | > 100 µM | < 0.19 | 0% | 38% | 68% | 16% | 3.05 µM |  |  |  |  |  | 
COC(=O)[C@@]1(C)CC[C@]2(C)CC[C@]3(C)C(=CC(=O)[C@@H]4[C@@]5(C)CC[C@H](OC(=O)[C@@H](N)CCC(=O)OCc6ccccc6)C(C)(C)[C@@H]5CC[C@]43C)[C@@H]2C1 | 0% | 16.1 µM | > 100 µM | < 0.16 | 15% | 51% | 58% | 16% | > 30 µM |  |  |  |  |  | 
CC1(C)[C@@H](O)CC[C@]2(C)[C@H]3C(=O)C=C4[C@@H]5C[C@@](C)(C(=O)NCCCN)CC[C@]5(C)CC[C@@]4(C)[C@]3(C)CC[C@@H]12 | 0% | > 100 µM | 5.43 µM | > 18.4 | 0% | 51% | 35% | 79% | > 30 µM |  |  |  |  |  | 
CC1(C)[C@@H](O)CC[C@]2(C)[C@H]3C(=O)C=C4[C@@H]5C[C@@](C)(C(=O)On6nnc7ccccc76)CC[C@]5(C)CC[C@@]4(C)[C@]3(C)CC[C@@H]12 |  | > 20 µM | 9.81 µM | > 2.04 |  |  |  |  | > 30 µM | 0% | 27% | 32% | 49% | 68% | 
COC(=O)C[C@H](N)C(=O)O[C@H]1CC[C@]2(C)[C@H]3C(=O)C=C4[C@@H]5C[C@@](C)(C(=O)OC)CC[C@]5(C)CC[C@@]4(C)[C@]3(C)CC[C@H]2C1(C)C |  |  |  |  |  |  |  |  |  |  |  |  |  |  | Insoluble
CC[C@H](C)[C@H](N)C(=O)O[C@H]1CC[C@]2(C)[C@H]3C(=O)C=C4[C@@H]5C[C@@](C)(C(=O)OC)CC[C@]5(C)CC[C@@]4(C)[C@]3(C)CC[C@H]2C1(C)C |  |  |  |  |  |  |  |  |  |  |  |  |  |  | Insoluble
COC(=O)[C@@]1(C)CC[C@]2(C)CC[C@]3(C)C(=CC(=O)[C@@H]4[C@@]5(C)CC[C@H](OC(=O)[C@@H](N)C(C)C)C(C)(C)[C@@H]5CC[C@]43C)[C@@H]2C1 |  |  |  |  |  |  |  |  |  |  |  |  |  |  | Insoluble
COC(=O)[C@@]1(C)CC[C@]2(C)CC[C@]3(C)C(=CC(=O)[C@@H]4[C@@]5(C)CC[C@H](OC(=O)[C@@H](N)CCCN)C(C)(C)[C@@H]5CC[C@]43C)[C@@H]2C1 |  |  |  |  |  |  |  |  |  |  |  |  |  |  | Insoluble
